Assay results as given in ChEMBL document CHEMBL2010798, “Selenium-containing naphthalimides as anticancer agents: design, synthesis and bioactivity” (Bioorg Med Chem, 2012).
Activity calls are given as the source filed them. No cut-off for these calls is given here.

Assays:
HeLa = test: Cytotoxicity against human HeLa cells by MTT assay; assay type: functional, cell-based
HCT-116 = test: Cytotoxicity against human HCT116 cells by MTT assay; assay type: functional, cell-based
K562 = test: Cytotoxicity against human K562 cells by MTT assay; assay type: functional, cell-based
A549 = test: Cytotoxicity against human A549 cells by MTT assay; assay type: functional, cell-based
MCF7 = test: Cytotoxicity against human MCF7 cells by MTT assay; assay type: functional, cell-based
Nucleic Acid [1] = test: Binding affinity to calf thymus DNA assessed as hyperchromic effect at 10 uM by UV-Vis spectrophotometric analysis; assay type: nucleic-acid assay; details: Bos taurus, in the assay text read “hypochromic” for “hyperchromic”
How it was run: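 Its concentration was set by absorption at 260 nm (6600 M⁻¹ cm⁻¹), and it was stored at 4 °C and used within 4 days. UV–vis absorption spectra of compound (10) were recorded in 20 mM Tris–HCl, pH 7.5, 25 °C, with ct-DNA increasing from 0 to 160.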

Nucleic Acid [2] = test: Binding affinity to calf thymus DNA by fluorescence quenching technique; assay type: nucleic-acid assay; details: Bos taurus
How it was run: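 Calf thymus DNA was prepared as in line 1. Compound was held at 10 while ct-DNA was titrated at 0, 10, 20, 40, 60, 80, 100, 120, 140 and 160 in 20 mM Tris–HCl, pH 7.5. Solutions were equilibrated for 1 day at 25 °C in the dark, and fluorescence emission was recorded. Kb was fitted to a single-site quenching equation.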

| Activity (Nucleic Acid [1]) | Kb (Nucleic Acid [2]) | SMILES | IC50 (HeLa) | IC50 (HCT-116) | IC50 (K562) | IC50 (A549) | IC50 (MCF7) |
| --- | --- | --- | --- | --- | --- | --- | --- |
| – | – | CCN(CC)CCN1C(=O)c2cccc3c(NCC[Se]c4ccccc4)ccc(c23)C1=O | 15.5 µM | 14.6 µM | 8.9 µM | 10.7 µM | 11.9 µM |
| – | – | CCCCCCCCN1C(=O)c2cccc3c(NCC[Se]c4ccccc4)ccc(c23)C1=O | 16.7 µM | 18.1 µM | 18.7 µM | 20.6 µM | 11.6 µM |
| Active | 2.43 ×10⁴ /M | CN(C)CCN1C(=O)c2cccc3c(NCC[Se]c4ccccc4)ccc(c23)C1=O | 16.8 µM | 19.5 µM | 11.7 µM | 17.4 µM | 18.2 µM |
| – | – | CN(C)CCN1C(=O)c2cccc3c(NCC[Se]c4ccc(OC(F)(F)F)cc4)ccc(c23)C1=O | > 25 µM | 9.9 µM | 9.4 µM | 14.4 µM | 16.4 µM |
| – | – | CCCCN1C(=O)c2cccc3c(NCC[Se]c4ccccc4)ccc(c23)C1=O | > 25 µM | > 25 µM | > 25 µM | > 25 µM | > 25 µM |
| – | – | CN(C)CCN1C(=O)c2cccc3c(N4CC[Se]CC4)ccc(c23)C1=O | 5.6 µM | 5.4 µM | 5.3 µM | 8.7 µM | 5.3 µM |
| – | – | CN(C)CCN1C(=O)c2cccc3cc(N)cc(c23)C1=O [AMONAFIDE] | – | – | > 50 µM | – | – |
| – | – | COc1ccc([Se]CCNc2ccc3c4c(cccc24)C(=O)N(CCN(C)C)C3=O)cc1 | 17.9 µM | 17.6 µM | 16.6 µM | 22.3 µM | 18.3 µM |
| Active | 8.26 ×10⁴ /M | CN(C)CCN1C(=O)c2cccc3c(NCCSc4ccccc4)ccc(c23)C1=O | 15.1 µM | 16.4 µM | 11.2 µM | 18 µM | 19.1 µM |
| – | – | Cc1ccc([Se]CCNc2ccc3c4c(cccc24)C(=O)N(CCN(C)C)C3=O)cc1 | > 25 µM | 20 µM | 21.3 µM | 21 µM | 19.3 µM |
